# Measurements pooled from the literature.
# Compare with care: the assays were run in different laboratories.
# Cell line: Vero
# Observed: cell growth or viability
Structure (SMILES),test,setting,CC50
COc1cccc(NCc2ccc(Oc3ccccn3)cc2)c1,MTT,72 h,> 300 µM
O=C(Nc1ccc(Br)c(C(F)(F)F)c1)c1cc(Cl)ccc1O,MTT,72 h,5 µg/mL
CC(=O)C1=C(C)N2NC(C)(c3ccccc3O)N(C(Cc3c[nH]c4ccccc34)C(=O)O)C2=NC1c1ccc(Cl)cc1 (stereo not drawn),MTT,72 h,500 µg/mL
Cc1ccc(NCc2ccc(Oc3ccccn3)cc2)cc1,MTT,72 h,> 300 µM
CN(C)N1C(=O)c2ccccc2C1CB1OC(C)(C)C(C)(C)O1 (stereo not drawn),,,204 µM
Cc1cccc(NCc2ccc(Oc3ccccn3)cc2)c1,MTT,72 h,> 300 µM
COC(=O)N[C@H](C(=O)N1C[C@@H](N=[N+]=[N-])C[C@H]1c1nc(Br)c(-c2ccc(-c3ccc(-c4[nH]c([C@@H]5C[C@H](N=[N+]=[N-])CN5C(=O)[C@@H](NC(=O)OC)C(C)C)nc4Br)cc3)cc2)[nH]1)C(C)C,,,> 100 µM
CC(=O)C1=C(C)N2NC(c3ccccc3O)N(C(Cc3c[nH]c4ccccc34)C(=O)O)C2=NC1c1ccc(Cl)cc1 (stereo not drawn),MTT,72 h,250 µg/mL
Clc1ccccc1NCc1ccc(Oc2ccccn2)cc1,MTT,72 h,> 300 µM
CC(C(=O)O)N1c2nc(-c3ccc(Cl)cc3)c(C#N)c(=O)n2NC1c1ccccc1O (stereo not drawn),MTT,72 h,500 µg/mL
Brc1cccc(NCc2ccc(Oc3ccccn3)cc2)c1,MTT,72 h,> 300 µM
CC(C(=O)O)N1c2nc(-c3ccc(Cl)cc3)c(C#N)c(=O)n2NC1(C)c1ccccc1O (stereo not drawn),MTT,72 h,250 µg/mL
O=C(Nc1cccc(C(F)(F)F)c1)c1cc(Cl)ccc1O,MTT,72 h,< 5 µg/mL
Cc1cn([C@H]2C[C@H](N=[N+]=[N-])[C@@H](CO)O2)c(=O)[nH]c1=O,,,51 µM
O=C(Nc1ccc(F)c(F)c1)c1cc(Cl)ccc1O,MTT,72 h,< 5 µg/mL
O=C1C(O)=C([C@H]2CC[C@H](c3ccc(Cl)cc3)CC2)C(=O)c2ccccc21,,,9.5 µM
c1ccc(NCc2ccc(Oc3ccccn3)cc2)cc1,MTT,72 h,> 300 µM
C[C@H]1COc2c(N3CCN(C)CC3)c(F)cc3c(=O)c(C(=O)O)cn1c23,MTT,72 h,> 100 µg/mL
COC(=O)N[C@H](C(=O)N1CCC[C@H]1c1nc(-c2ccc(-c3ccc(-c4c[nH]c([C@@H]5CCCN5C(=O)[C@@H](NC(=O)OC)C(C)C)n4)cc3)cc2)c[nH]1)C(C)C,,,26 µM
C[C@@H]1[C@H](O)[C@@H](C)/C=C/C=C/C=C/C=C/C=C/C=C/C=C/[C@H](O[C@@H]2O[C@H](C)[C@@H](O)[C@H](N)[C@@H]2O)C[C@@H]2O[C@](O)(C[C@@H](O)C[C@@H](O)[C@H](O)CC[C@@H](O)C[C@@H](O)CC(=O)O[C@H]1C)C[C@H](O)[C@H]2C(=O)O,,,7.7 µM
O=C(Nc1ccc([N+](=O)[O-])cc1F)c1cc(Cl)ccc1O,MTT,72 h,5 µg/mL
